Hits are enriched below; roughly 3.3% of the tested compounds scored in any of these assays.
Exocytosis inh: lytic granule exocytosis inhibition; inhibition, % at 10 µM; AID 651702; TALL-104 LAMP-1 surface exposure, flow cytometry; cells stimulated with thapsigargin and PMA; 0.66% of 360,000 active;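 active means inhibition above about 55%, limit read from the data; inconclusive means no clear call, values can overlap the other calls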
ABCB6 inh MLPCN: blocks the human ABCB6 transporter | Q9NP58 | K562-ABCB6 porphyrin accumulation, flow cytometry, 1 h; active compounds read low | fluorescence ratio to DMSO, % at 10 µM | 0.19% of 360,000 active | AID 602162;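 active means fluorescence ratio to DMSO below 75%, the collection mean minus 3 SD; inconclusive means too few cells collected in the well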;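 further: signal is porphyrin accumulated inside mitochondria; 100% equals median channel fluorescence of DMSO control wells; lower ratio means ABCB6 inhibition with less porphyrin fluorescence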
Myeloid diff MLP: compounds promoting myeloid differentiation; ER-HoxA9 myeloid progenitors, lysozyme-GFP differentiation, flow cytometry; calls only at 10 µM; 1% of 360,000 active;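 active means normalized GFP-positive differentiation at or above the plate's own cutoff, the solvent-only control mean plus 3 SD; inconclusive means no clear call, values can overlap the other calls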;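 further: cells exposed to compound for four days before flow analysis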
ATG4B inhibitor: blocks human ATG4B protease cleavage of LC3 substrate; ATG4B cleavage of LC3-PLA2, NBD-HPC fluorescence, 1 h; inhibition, % at 8.33 µM; 0.51% of 340,000 active; in the data active means inhibition above about 40%
Arrestin-AP2 inh: inhibitors of human beta-arrestin and AP2 interaction. FITC-arrestin peptide / GST-AP2 beads, flow cytometry; AP2 beta2 appendage carries R879A mutation. inhibition, % at 10 µM. 0.31% of 340,000 active. AID 504490;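 active means inhibition above a set limit, near 3 SD of compounds lacking own fluorescence, cut at about 54% in these data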;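 further: plate controls were DMSO wells for no effect and 5 µM unlabelled arrestin peptide for full effect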
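System: GST-AP2 R879A bound to glutathione beads, E. coli-expressed. Also added: 50 nM FITC-arrestin peptide. Schedule: compound with beads 12 min RT, then probe 1 h RT. Signal: bead flow cytometry, FITC channel. Read-out basis: percent response.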
CendR NRP1 mod: alters CendR peptide binding to human NRP-1; O14786; FAM-RPARPAR peptide binding to NRP-1, fluorescence polarization; inhibition, % at 25 µM; 0.85% of 360,000 active;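 active means inhibition or corrected inhibition above about 18%, plus a signal ratio from 0.5 to 1.5, limit read from the data, passing the limit was not always enough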
Target sequence (O14786 whole entry, looked up): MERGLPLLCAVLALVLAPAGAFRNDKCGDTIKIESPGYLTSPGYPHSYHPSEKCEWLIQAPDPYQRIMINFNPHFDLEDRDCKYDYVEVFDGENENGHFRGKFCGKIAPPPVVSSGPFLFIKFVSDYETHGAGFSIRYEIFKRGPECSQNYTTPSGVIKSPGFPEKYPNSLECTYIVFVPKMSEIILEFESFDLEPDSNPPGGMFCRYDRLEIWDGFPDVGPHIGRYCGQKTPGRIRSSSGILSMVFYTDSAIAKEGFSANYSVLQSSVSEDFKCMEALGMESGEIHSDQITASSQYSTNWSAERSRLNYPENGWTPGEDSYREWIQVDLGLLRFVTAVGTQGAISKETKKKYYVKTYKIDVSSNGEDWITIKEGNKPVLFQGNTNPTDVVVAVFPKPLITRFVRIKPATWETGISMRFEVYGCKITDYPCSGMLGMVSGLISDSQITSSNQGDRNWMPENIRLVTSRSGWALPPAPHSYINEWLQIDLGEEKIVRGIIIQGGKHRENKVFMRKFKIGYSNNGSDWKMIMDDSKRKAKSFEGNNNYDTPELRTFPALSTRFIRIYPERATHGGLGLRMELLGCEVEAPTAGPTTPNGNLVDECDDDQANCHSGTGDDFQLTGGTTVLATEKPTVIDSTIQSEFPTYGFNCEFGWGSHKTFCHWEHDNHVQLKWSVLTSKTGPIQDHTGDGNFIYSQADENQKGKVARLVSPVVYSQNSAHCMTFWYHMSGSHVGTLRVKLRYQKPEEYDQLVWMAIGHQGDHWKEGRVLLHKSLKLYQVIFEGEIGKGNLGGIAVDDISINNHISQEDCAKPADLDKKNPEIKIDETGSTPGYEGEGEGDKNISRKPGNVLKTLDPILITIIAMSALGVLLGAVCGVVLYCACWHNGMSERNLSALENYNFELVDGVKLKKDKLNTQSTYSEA
Myeloid diff: myeloid differentiation induction; calls only; 2% of 2,300 active; shares compounds with Myeloid diff MLP; ER-HoxA9 myeloid progenitors, GFP/Mac1 double-positive flow;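 active means share of green or green-and-red cells above 9 and 9% in run 1 or 4 and 3% in run 2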
GFP autofluor: counter-screen for myeloid differentiation promoters: compound fluorescence. shares compounds with Myeloid diff MLP. ER-HoxA9 myeloid progenitors, no estrogen, GFP autofluorescence flow cytometry; vehicle wells 0%, positive control 100%. fluorescence response, % (test concentration not listed). 7.4% of 2,300 active;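 active means over 5% cells positive for green fluorescent reporter, or over 2% positive for both it and APC stain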;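 further: range taken on the double positive population between DMSO and positive control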
Starred values were filed as active, the others as inactive; i = inactive; ? = inconclusive; . = not tested or not shown; + = active, no number.

SMILES	Exocytosis inh	ABCB6 inh MLPCN	Myeloid diff MLP	ATG4B inhibitor	Arrestin-AP2 inh	CendR NRP1 mod	Myeloid diff	GFP autofluor
OCCc1c[nH]c2ccc(C(F)(F)F)cc12	20	101	i	4	0	12	.	.
COC(=O)[C@@]1(Cc2ccc(OC)cc2)[C@H]2c3cc(C(=O)N4CCCC4)n(CCc4ccc(OC)c(Br)c4)c3C[C@H]2CN1C(=O)c1ccccc1	11	126	i	.	.	-6	.	.
C=CCOC(=O)/C(=C\C=C\c1ccccc1)NC(=O)c1ccccc1	-2	102	i	-4	14	-2	.	.
COCc1cc(C)n(CC(=O)Nc2ccccc2C(=O)OC)c(=O)c1C#N	-1	92	i	-1	7	1	i	1
Cc1c(C(=O)Nc2nccs2)oc2ccc(F)cc12	2	96	i	0	5	6	.	.
COc1ccc(COc2ccsc2C(=O)Nc2ccc(Cl)cc2)cc1	-3	99	i	-1	-9	-8	i	0
O=C(NC1CCCCC1)C(c1ccco1)N(Cc1ccco1)C(=O)c1ccco1 (centres undefined)	4	98	i	3	-2	-6	i	0
COc1cccc(-c2cnc3c(NC(C)=O)cc(-c4ccc(S(C)(=O)=O)cc4)cn23)c1	-21	94	i	.	.	-1	.	.
COc1ccc(/C(C)=N/NC(=O)CNC(=O)c2cccnc2)c(OC)c1	8	96	i	1	37	6	.	.
COc1ccc(-c2nc(CN3CCC(C(=O)N4CCc5ccccc54)CC3)c(C)o2)cc1OC	4	97	i	32	4	-9	i	1
Cc1cccc(C)c1NC(=O)Nc1cccs1	4	109	i	-5	4	-1	i	0
COc1ccc(C2C(Oc3ccccc3C)C(=O)N2Cc2ccc(F)cc2)cc1OC (centres undefined)	20	96	i	-6	3	6	i	0
NC(Cc1ccccc1)c1csc(Nc2ccc(C(=O)c3ccccc3)cc2)n1 (centres undefined)	11	93	i	.	.	-4	.	.
S=C1SCCN1Cc1ccccc1	-2	86	i	-5	0	4	.	.
COc1ccc2cc(C(C)c3nc4ccccc4c(=O)n3N)ccc2c1 (centres undefined)	4	88	+	-6	9	-1	i	0
CCOC(=O)C1=C(C)N=c2s/c(=C/c3ccc(OCC(=O)O)cc3)c(=O)n2C1c1ccc(SC)cc1 (centres undefined)	2	99	i	.	2	-144	.	.
C=CCn1c(SCC(=O)N(CC)c2c(N)n(Cc3ccccc3)c(=O)[nH]c2=O)nnc1-c1ccccc1OC	-6	98	i	0	-3	0	.	.
COc1cccc(NC(=S)N(CCCN2CCCC2)Cc2cccn2Cc2ccc(Cl)cc2)c1	12	97	i	-5	10	-13	.	.
C=CCN1C(=O)/C(=C2/Sc3ccc(OC)cc3N2C)SC1=Nc1cccc(O)c1	3	107	i	6	16	-80	i	0
CCOC(=O)c1c(NC(=O)C(C)OC(=O)c2ccc(NC(=O)CC#N)cc2)sc2c1CCCC2 (centres undefined)	0	98	+	-13	30	-29	i	2
CNC(=O)NC1CCCc2ccccc21 (centres undefined)	-1	98	i	-6	-3	7	.	.
COc1ccc(CC(NC(C)=O)C(=O)NC2CCN(c3nc(C)cc(C)c3C#N)CC2)cc1OC (centres undefined)	-5	87	i	-3	11	7	.	.
CCCC(=O)C1=C(O)C(C(=O)OC)C(C)(C)CC1=NCc1ccccc1 (centres undefined)	-4	94	i	-1	34	11	.	.
Cc1sc(NC(=O)c2ccccc2)c(C(c2ccccn2)N2CCN(CCO)CC2)c1C (centres undefined)	27	97	i	5	35	-11	i	0
Cc1ccc(S(=O)(=O)N(CC(=O)NCC2CCCO2)C2CCCCC2)cc1 (centres undefined)	10	95	i	-1	-2	13	.	.
SMILES	Exocytosis inh	ABCB6 inh MLPCN	Myeloid diff MLP	ATG4B inhibitor	Arrestin-AP2 inh	CendR NRP1 mod	Myeloid diff	GFP autofluor
Cn1ncc(Cl)c1C(=O)N1CCN(S(=O)(=O)c2ccc(Cl)s2)CC1	1	103	i	-8	3	13	.	.
COc1ccc(CC(=O)NNC(=O)c2ccc(SCc3cc(F)ccc3F)c([N+](=O)[O-])c2)cc1	-3	108	i	-6	-6	-3	i	0
CS(=O)(=O)c1ccc(-c2cnc3c(NC=O)cc(-c4ccsc4)cn23)cc1	-6	119	i	.	.	-62	.	.
Cc1nc2ccc(NC(=O)c3cccs3)cc2c(=O)n1Cc1ccc(Cl)cc1	23	93	+	-17	8	-19	i	0
CC(C(=O)N1CCc2ccccc2C1)N1C(=O)c2ccccc2C1=O (centres undefined)	2	104	+	2	31	3	i	0
CC(=O)NNC(=O)CCC(=O)Nc1ccccc1	-1	103	i	0	2	-1	i	86*
CC1CCN(C(=S)Nc2cccc(S(=O)(=O)N(C)C)c2)CC1	2	i	+	-13	-6	10	i	0
COc1ccc(NC(=O)c2ccco2)cc1NC(=O)c1ccco1	-1	103	i	0	18	0	i	0
CCc1ccc(OCC(=O)NCc2ccco2)c(Br)c1	9	91	i	-7	3	15	i	0
O=C(CP(=O)(c1ccccc1)c1ccccc1)Nn1cnnc1	-2	98	i	-8	-18	-4	.	.
COc1ccc(/C=C/C(=O)OCC(=O)c2cc(C)ccc2C)cc1	0	98	i	.	.	1	.	.
Cc1ccc(-n2c(-c3ccco3)nc3c(cnn3-c3ccccc3C)c2=O)cc1	-2	93	i	-15	0	11	.	.
Cc1cc(C)c(S(=O)(=O)NNC(=O)C2CCN(Cc3ccccc3)CC2)c(C)c1	0	101	i	-8	24	10	i	87*
CCSc1nnc(NC(=O)[C@@H](NC(=O)c2ccccc2)C(C)C)s1	-1	93	i	16	2	5	.	.
O=c1c2cc3c(nc2[nH]c(=S)n1-c1ccccc1)CCCC3	1	93	i	-1	-9	8	.	.
CC(=O)O[C@@H](Cc1ccc(O)cc1)C(=O)CC(C)C	-9	103	i	.	.	-7	.	.

Source: PubChem BioAssay (several laboratories)
